Assay results from ChEMBL document CHEMBL3588807, “Cytotoxic Indolocarbazoles from Actinomadura melliaura ATCC 39691” (J Nat Prod, 2015).
Activity calls are given as the source filed them. The calls are words filed in the database; no cut-off is given here.

Key:
Salmonella enterica = test: Antimicrobial activity against Salmonella enterica ATCC 10708 assessed as inhibition of microbial growth up to 60 uM incubated for 16 to 48 hrs; format: functional, organism-based
In short: (§1)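 MIC determined in triplicate against bacterial and yeast strains. Bacterial MICs were read after 16–48 h of incubation and the Saccharomyces cerevisiae MIC after 24 h. Procedure otherwise follows an earlier report.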

[1] = system: Mycolicibacterium smegmatis; test: Antimicrobial activity against Mycobacterium smegmatis ATCC 14468 assessed as inhibition of microbial growth incubated for 16 to 48 hrs; format: functional; in short: as §1
Staphylococcus aureus [2] = test: Antimicrobial activity against Staphylococcus aureus ATCC 6538 assessed as inhibition of microbial growth incubated for 16 to 48 hrs; format: functional; in short: as §1
[3] = Cytotoxic activity against human U118MG cells assessed as cell viability at 10 uM incubated for 72 hrs; format: functional; conditions: U-118-MG, read-out: Activity
In short: (§2)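 Single-dose viability screen at 10 μM, run in triplicate, on human cancer cell lines.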

Escherichia coli = test: Antimicrobial activity against Escherichia coli NRRL B-3708 assessed as inhibition of microbial growth up to 60 uM incubated for 16 to 48 hrs; format: functional, organism-based; in short: as §1
PC-3 [4] = test: Cytotoxic activity against human PC3 cells assessed as cell viability at 10 uM incubated for 72 hrs; format: functional; conditions: PC-3, 72 h, read-out: Activity; in short: as §2
Micrococcus luteus [5] = test: Antimicrobial activity against Micrococcus luteus NRRL B-287 assessed as inhibition of microbial growth incubated for 16 to 48 hrs; format: functional; in short: as §1
A549 [6] = test: Cytotoxic activity against human A549 cells assessed as cell viability at 10 uM incubated for 72 hrs; format: functional; conditions: A549, 72 h, read-out: Activity; in short: as §2
Saccharomyces cerevisiae [7] = test: Antimicrobial activity against Saccharomyces cerevisiae ATCC 204508 assessed as inhibition of microbial growth incubated for 24 hrs; format: functional; conditions: ATCC 204508, 24 h; in short: as §1
Staphylococcus aureus [8] = test: Antimicrobial activity against Staphylococcus aureus ATCC 6538 assessed as inhibition of microbial growth up to 60 uM incubated for 16 to 48 hrs; format: functional, organism-based; in short: as §1
Saccharomyces cerevisiae [9] = test: Antimicrobial activity against Saccharomyces cerevisiae ATCC 204508 assessed as inhibition of microbial growth up to 60 uM incubated for 24 hrs; format: functional, organism-based; in short: as §1
[10] = system: Mycolicibacterium smegmatis; test: Antimicrobial activity against Mycobacterium smegmatis ATCC 14468 assessed as inhibition of microbial growth up to 120 uM incubated for 16 to 48 hrs; format: functional, organism-based; in short: as §1
Micrococcus luteus [11] = test: Antimicrobial activity against Micrococcus luteus NRRL B-287 assessed as inhibition of microbial growth up to 60 uM incubated for 16 to 48 hrs; format: functional, organism-based; in short: as §1
[12] = Cytotoxic activity against human U118MG cells assessed as reduction in cell viability incubated for 72 hrs; format: functional, cell-based; conditions: U-118-MG
In short: (§3)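 IC50 determined from viability over 0.03 to 100 000 nM, run in triplicate, on human cancer cell lines.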

PC-3 [13] = test: Cytotoxic activity against human PC3 cells assessed as reduction in cell viability incubated for 72 hrs; format: functional, cell-based; conditions: PC-3, 72 h; in short: as §3
A549 [14] = test: Cytotoxic activity against human A549 cells assessed as reduction in cell viability incubated for 72 hrs; format: functional, cell-based; conditions: A549, 72 h; in short: as §3

Compound | MIC [1] [µM] | MIC (Staphylococcus aureus [2]) [µM] | MIC (Micrococcus luteus [5]) [µM] | MIC (Saccharomyces cerevisiae [7]) [µM] | growth inhibition (GI) (Salmonella enterica) | viability at 10 µM [3] [%] | growth inhibition (GI) (Escherichia coli) | viability at 10 µM (PC-3 [4]) [%] | viability at 10 µM (A549 [6]) [%] | growth inhibition (GI) (Staphylococcus aureus [8]) | growth inhibition (GI) (Saccharomyces cerevisiae [9]) | growth inhibition (GI) [10] | growth inhibition (GI) (Micrococcus luteus [11]) | IC50 [12] [µM] | IC50 (PC-3 [13]) [µM] | IC50 (A549 [14]) [µM]
CO[C@H]1[C@H](O)[C@@H](O)[C@H](n2c3c(Cl)cccc3c3c4c(c5c6ccccc6[nH]c5c32)C(=O)N(C)C4=O)O[C@@H]1CO |  |  |  |  | inactive | 40.5 | inactive | 69 | 47.4 | inactive | inactive | inactive | inactive |  |  | 
CN[C@H]1CO[C@@H](OC[C@H]2O[C@@H](n3c4c(Cl)cccc4c4c5c(c6c7ccccc7[nH]c6c43)C(=O)NC5=O)[C@H](O)[C@@H](O)[C@@H]2OC)C[C@@H]1O | 120 | 7.5 | 7.5 | > 60 | inactive | 31.3 | inactive | 39 | 19.9 |  |  |  |  | 0.0473 | 0.0458 | 0.0696
CN[C@H]1CO[C@@H](OC[C@H]2O[C@@H](n3c4c(Cl)cccc4c4c5c(c6c7ccccc7[nH]c6c43)C(=O)N(C)C5=O)[C@H](O)[C@@H](O)[C@@H]2OC)C[C@@H]1O | 60 | 1 | 7.5 | 7.5 | inactive | 20.8 | inactive | 27 | 10.5 |  |  |  |  | 0.0568 | 0.106 | 0.0764
CN1C(=O)c2c(c3c4cccc(Cl)c4[nH]c3c3[nH]c4ccccc4c23)C1=O |  |  |  |  | inactive | 186 | inactive | 155 | 164 | inactive | inactive | inactive | inactive |  |  | 
O=C1NC(=O)c2c1c1c3ccccc3[nH]c1c1c2c2ccccc2n1[C@@H]1O[C@H](CO)[C@@H](O)[C@H](O)[C@H]1O |  |  |  |  | inactive | 53.6 | inactive | 47.7 | 32.6 | inactive | inactive | inactive | inactive |  |  | 

Further lines, with some results ahead:

MIC [1] [µM] | MIC (Staphylococcus aureus [2]) [µM] | MIC (Micrococcus luteus [5]) [µM] | MIC (Saccharomyces cerevisiae [7]) [µM] | Compound | growth inhibition (GI) (Salmonella enterica) | viability at 10 µM [3] [%] | growth inhibition (GI) (Escherichia coli) | viability at 10 µM (PC-3 [4]) [%] | viability at 10 µM (A549 [6]) [%] | growth inhibition (GI) (Staphylococcus aureus [8]) | growth inhibition (GI) (Saccharomyces cerevisiae [9]) | growth inhibition (GI) [10] | growth inhibition (GI) (Micrococcus luteus [11]) | IC50 [12] [µM] | IC50 (PC-3 [13]) [µM] | IC50 (A549 [14]) [µM]
120 | 7.5 | 7.5 | > 60 | CN[C@H]1CO[C@@H](OC[C@H]2O[C@@H](n3c4ccccc4c4c5c(c6c7ccccc7[nH]c6c43)C(=O)N(C)C5=O)[C@H](O)[C@@H](O)[C@@H]2OC)C[C@@H]1O | inactive | 29.4 | inactive | 36.4 | 16.6 |  |  |  |  |  |  | 
> 120 | 7.5 | 15 | > 60 | CO[C@H]1[C@H](O)[C@@H](O)[C@H](n2c3ccccc3c3c4c(c5c6ccccc6[nH]c5c32)C(=O)N(C)C4=O)O[C@@H]1CO | inactive | 61 | inactive | 98.3 | 96.6 |  |  |  |  |  |  | 
